High-throughput results (PubChem BioAssay)
An excerpt weighted towards active compounds, which were near 1.9% of everything screened.
T cell modulator – T cell immune modulators affecting CD8 T cell-vesicle binding | 2C CD8+ T cell-vesicle binding, flow cytometry; hits give low values | response (vesicle binding), % at 7 µM | 0.068% of 330,000 active | AID 2052;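 active means response, share of CD8 T cells binding vesicles, and their 90th percentile fluorescence all below set limits, cut at about 80% in these data, passing the limit was not always enough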;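 further: values below 100% mean blocked vesicle binding to the CD8+ T cells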
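Also added: QL9-peptide-loaded Drosophila micro-vesicles bearing Ld, ICAM-1 and B7-1; Test system: purified 2C TCR transgenic mouse naive CD8+ T cells; Measured by: cytometric PE anti-B7-1 and Alexa647 anti-CD8 signals after 1% paraformaldehyde fixation; Timing: binding step 1.5 h, 37 °C, antibody labelling 20 min, ice.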
pCIP destab – compounds decreasing mouse p/CIP protein stability; Q05BA5; F442A p/CIP-EGFP cells, EGFP fluorescence, 16 h; decrease of EGFP signal, % at 10 µM; 0.01% of 290,000 active; AID 1984;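 active means EGFP signal decrease of at least 30% at 10 µM or well 3 SD below plate mean, unless failing retest; inactive means the rest, including hits failing retest or dose response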
Target sequence (Q05BA5 1-1403): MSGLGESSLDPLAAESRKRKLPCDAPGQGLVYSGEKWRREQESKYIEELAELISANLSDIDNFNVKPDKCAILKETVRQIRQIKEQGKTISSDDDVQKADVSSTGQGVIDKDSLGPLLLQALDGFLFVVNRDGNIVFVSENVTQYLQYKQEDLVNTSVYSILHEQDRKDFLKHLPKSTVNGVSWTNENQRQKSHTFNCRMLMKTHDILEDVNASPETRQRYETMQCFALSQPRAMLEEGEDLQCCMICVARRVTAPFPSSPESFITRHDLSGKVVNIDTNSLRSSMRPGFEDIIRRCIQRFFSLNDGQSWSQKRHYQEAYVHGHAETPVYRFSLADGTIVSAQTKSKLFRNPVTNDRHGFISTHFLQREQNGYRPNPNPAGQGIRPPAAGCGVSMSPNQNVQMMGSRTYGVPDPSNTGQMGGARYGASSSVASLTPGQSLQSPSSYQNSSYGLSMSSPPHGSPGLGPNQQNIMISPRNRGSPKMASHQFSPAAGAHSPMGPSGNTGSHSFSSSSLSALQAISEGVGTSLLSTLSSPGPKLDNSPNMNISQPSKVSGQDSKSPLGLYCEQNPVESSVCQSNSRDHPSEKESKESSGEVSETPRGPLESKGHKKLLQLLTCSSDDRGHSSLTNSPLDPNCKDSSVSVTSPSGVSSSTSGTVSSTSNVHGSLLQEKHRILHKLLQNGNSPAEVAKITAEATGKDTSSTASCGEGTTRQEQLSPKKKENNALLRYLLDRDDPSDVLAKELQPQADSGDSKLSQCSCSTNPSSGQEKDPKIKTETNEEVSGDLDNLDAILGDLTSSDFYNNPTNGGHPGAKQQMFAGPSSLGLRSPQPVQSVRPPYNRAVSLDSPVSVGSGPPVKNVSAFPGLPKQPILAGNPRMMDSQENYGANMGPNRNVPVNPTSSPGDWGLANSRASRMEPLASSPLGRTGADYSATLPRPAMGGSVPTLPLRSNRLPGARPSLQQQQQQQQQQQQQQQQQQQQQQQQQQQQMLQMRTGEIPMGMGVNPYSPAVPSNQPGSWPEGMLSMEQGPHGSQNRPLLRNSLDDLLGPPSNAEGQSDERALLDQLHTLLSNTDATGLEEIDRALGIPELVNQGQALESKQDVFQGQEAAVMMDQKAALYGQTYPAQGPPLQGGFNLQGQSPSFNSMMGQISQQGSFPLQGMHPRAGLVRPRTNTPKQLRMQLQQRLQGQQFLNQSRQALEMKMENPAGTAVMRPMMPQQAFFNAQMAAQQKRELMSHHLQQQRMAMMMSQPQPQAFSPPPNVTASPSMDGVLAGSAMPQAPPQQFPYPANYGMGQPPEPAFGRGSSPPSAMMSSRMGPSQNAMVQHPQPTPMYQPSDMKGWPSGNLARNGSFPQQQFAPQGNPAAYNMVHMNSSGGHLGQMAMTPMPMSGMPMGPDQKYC
VIM-2 inh – blocks Pseudomonas aeruginosa VIM-2 metallo-beta-lactamase; inhibition, % at 5.6 µM; purified VIM-2, nitrocefin hydrolysis, epi-absorbance fluorescence; 0.89% of 290,000 active; AID 1527;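 active means inhibition above the mean of all tested compounds plus 3 SD, cutoff set per screening run, cut at about 7.5% in these data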;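 further: red hydrolysis product quenches plate fluorescence so inhibitors raise well fluorescence; 0% = enzyme with DMSO and 100% = DMSO without enzyme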
SUMO HTRF inh – inhibitors of human SUMOylation (UBC9) | P63279 | HTRF SUMOylation assay, SAE1/SAE2 + UBC9, in vitro | inhibition, % at 35 µM | 0.36% of 290,000 active | AID 2006; in the data active means inhibition above about 50%, passing the limit was not always enough
CTSL1 counter – counter-screen for PFM18AAP inhibitors: inhibitors of F. hepatica cathepsin L1. inhibition, % at 5.96 µM. recombinant F. hepatica cathepsin L1, Z-Leu-Arg-MCA fluorescence. 0.49% of 300,000 active;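 active means inhibition above the mean of all tested compounds plus 3 SD, set per screening campaign, cut at about 17% in these data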;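 further: 0% = plate median of test compound wells and 100% = 1 µM Z-Phe-Ala-diazomethylketone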
IMP-1 inh – inhibitors of Pseudomonas aeruginosa IMP-1 metallo-beta-lactamase; purified IMP-1, nitrocefin hydrolysis, epi-absorbance fluorescence; inhibition, % at 5.6 µM; 0.45% of 290,000 active;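 active means inhibition above the mean plus 3 SD of all compounds in the same screening run, cut at about 4.5% in these data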;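 further: 0% = IMP-1 with DMSO and 100% = DMSO wells lacking enzyme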
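System: Purified IMP-1 | Read-out basis: Percent enzyme inhibition | Controls: IMP-1 with DMSO as 0%, enzyme-free DMSO as 100% | Replicates: One well per compound | Doses: 5.6 µM nominal single concentration | Detection: Epi-absorbance fluorescence, 480 nm excitation, 530 nm emission | Incubation: 25 °C, 15 min preincubation, 25 min reaction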
Starred values were filed as active, the others as inactive.

Screening Cc1ccc(-n2c(C)cc(/C=N/NC(=O)c3ccncc3)c2C)cc1 returned T cell modulator 402.1, pCIP destab -14.8, VIM-2 inh -3.8, SUMO HTRF inh 8.1, CTSL1 counter 10.1 and IMP-1 inh -1.6.
For CCN1CCN(C(=O)c2cc3c(=O)oc4ccc(C)cc4c3s2)CC1 the results were pCIP destab -7.1, VIM-2 inh 8.4*, SUMO HTRF inh 0.8, CTSL1 counter -0.6 and IMP-1 inh -2.2.
For O=c1cc(O)c2c(=O)n(-c3ccccc3)c3c(c2o1)CCCCC3 the results were T cell modulator 312.7, pCIP destab -3.9, VIM-2 inh -4.6, SUMO HTRF inh 19.4, CTSL1 counter 1.5 and IMP-1 inh -2.3.
For Cc1ccc(S(=O)(=O)C(C#N)c2nc3ccccc3nc2N2CCC(C)CC2)cc1 (stereo not given) the results were pCIP destab -34.2, VIM-2 inh -2.5, SUMO HTRF inh 81.2* and IMP-1 inh -1.4.
N#Cc1c(=O)c2nc(NCc3ccccc3)ncc2n2ccccc12 was read as T cell modulator 848.6, pCIP destab -12.6, VIM-2 inh 1.3, SUMO HTRF inh 50.9*, CTSL1 counter 4.0 and IMP-1 inh -0.1.
Screening CCN1CCN(c2ccc(NC(=O)c3ccc4c(c3)[nH]c(=O)n4Cc3ccc(F)cc3)cc2)CC1 returned T cell modulator 483.2, pCIP destab -15.7, VIM-2 inh 9.2*, SUMO HTRF inh -7.3, CTSL1 counter 6.4 and IMP-1 inh -1.7.
For Cc1cc(=O)oc(C)c1C(=O)OCC(=O)c1ccc(Cl)c(Cl)c1 the results were T cell modulator 176.2, pCIP destab -4.8, VIM-2 inh 1.0, SUMO HTRF inh 9.3, CTSL1 counter 3.6 and IMP-1 inh 5.3*.
For CC(C)N(C(=O)Nc1ccc2nsnc2c1)C(C)C the results were T cell modulator 138.1, pCIP destab -9.6, VIM-2 inh 0.4, SUMO HTRF inh 99.8*, CTSL1 counter 114.1* and IMP-1 inh -3.5.
CCOC(=O)c1c(N)sc(=S)c2c1CCC2 was read as T cell modulator 304.9, pCIP destab -17.0, VIM-2 inh 1.8, SUMO HTRF inh 14.0, CTSL1 counter 6.3 and IMP-1 inh 12.1*.
For Cc1[nH]n(C(N)=S)c(=O)c1C(c1ccccc1)C(C#N)C#N (stereo not given) the results were T cell modulator 244.1, pCIP destab -16.2, VIM-2 inh -6.2, SUMO HTRF inh -6.5, CTSL1 counter 1.4 and IMP-1 inh -2.6.
O=C(COc1coc(CN2CCc3ccccc32)cc1=O)NCCc1ccccc1 was read as T cell modulator 150.6 and CTSL1 counter -1.0.
For CC[C@@H](C)[C@H](NC(=O)OC(C)(C)C)c1nnc(S(=O)(=O)Cc2cc(C)ccc2C)o1 the results were T cell modulator 179.3, pCIP destab -19.8, VIM-2 inh -1.8, SUMO HTRF inh 15.9, CTSL1 counter 76.3* and IMP-1 inh -3.9.
`C[C@H](CO)N1C[C@H](C)[C@@H](CN(C)Cc2ccncc2)Oc2c(NS(=O)(=O)c3cn(C)cn3)cccc2C1=O` gave T cell modulator 454.2.
`COc1cc(C(F)(F)F)c(C(=O)NCc2cccc(Cl)c2)cn1` gave T cell modulator 292.5, pCIP destab 1.6, VIM-2 inh -1.8, SUMO HTRF inh 3.6, CTSL1 counter -1.6 and IMP-1 inh -0.1.
Screening CC(=O)N1CCN(C(=O)COC(=O)CNC(=O)c2ccccc2C)CC1 returned T cell modulator 296.5 and CTSL1 counter -5.4.
For CCNC(=S)NN=C1CCC(C(C)(C)C)CC1 (stereo not given) the results were T cell modulator 221.2, pCIP destab -5.1, VIM-2 inh -2.8, SUMO HTRF inh 11.2, CTSL1 counter 4.5 and IMP-1 inh -1.9.
Screening O=[N+]([O-])c1ccc(-n2nnnc2-c2ccccc2)cc1 returned T cell modulator 197.3, pCIP destab 1.1, VIM-2 inh -3.0, SUMO HTRF inh 12.4, CTSL1 counter -8.1 and IMP-1 inh -2.4.
`CCC(=O)Oc1oc(-c2ccccc2)nc1C=Nc1ccc(C)cc1` gave T cell modulator 221.8, pCIP destab -4.9, VIM-2 inh -1.1, SUMO HTRF inh 14.9, CTSL1 counter 26.5* and IMP-1 inh -3.2.
CCOC(=O)CSc1nnc([C@H](Cc2ccccc2)NC(=O)OC(C)(C)C)o1 was read as T cell modulator 298.8, pCIP destab -6.7, VIM-2 inh -1.2, SUMO HTRF inh 3.1, CTSL1 counter -0.7 and IMP-1 inh -5.4.
`CCC(=O)Oc1oc(-c2ccccc2)nc1C=Nc1ccccc1OC` gave T cell modulator 528.5, pCIP destab 24.1, VIM-2 inh -0.3, SUMO HTRF inh -2.0, CTSL1 counter 24.8* and IMP-1 inh -5.5.
For Cc1ccc(C)c(NC2=C(Cl)C(=O)OC2OC(=O)c2ccco2)c1 (stereo not given) the results were T cell modulator 615.0, pCIP destab -3.9, VIM-2 inh -2.6, SUMO HTRF inh -4.3, CTSL1 counter 9.6 and IMP-1 inh -2.5.
`O=c1cc(-c2ccccc2)nc2c(-c3ccccc3)c(C(F)(F)F)[nH]n12` gave T cell modulator 577.6, pCIP destab -1.9, VIM-2 inh -2.9, SUMO HTRF inh 50.6*, CTSL1 counter 5.5 and IMP-1 inh -2.1.
Screening Nc1cc2c(cc1Cl)N(Cc1ccccc1)C(=O)CO2 returned T cell modulator 268.9.
CCOC(=O)c1c[nH]c2c(Cl)ccc(Cl)c2c1=O was read as T cell modulator 525.5, pCIP destab -11.7, VIM-2 inh 8.6*, SUMO HTRF inh 20.0, CTSL1 counter -0.1 and IMP-1 inh -0.1.
For COCCNC(=O)/C(C#N)=C\c1ccc(CNC(=O)C(=O)Nc2ccc(C)c(C)c2)o1 the results were T cell modulator 251.5, pCIP destab -7.2, VIM-2 inh -2.2, SUMO HTRF inh 20.2, CTSL1 counter 2.5 and IMP-1 inh -2.1.
For Cc1cc(=O)n(CCCc2ccccc2)[nH]1 the results were T cell modulator 425.2 and CTSL1 counter 4.2.
`COCCNC(=O)C(c1cccs1)N(Cc1cccs1)C(=O)Cn1nnc2ccccc21` (stereo not given) gave T cell modulator 228.9, pCIP destab -5.9, VIM-2 inh 0.5, SUMO HTRF inh 16.3, CTSL1 counter 10.7 and IMP-1 inh 4.6*.
For O=C(COc1c(Cl)cc(Cl)cc1Cl)c1ccc(Cl)cc1 the results were T cell modulator 274.5, pCIP destab -7.3, VIM-2 inh 0.9, SUMO HTRF inh 11.5, CTSL1 counter 1.0 and IMP-1 inh 0.2.
